Measured values published in ChEMBL document CHEMBL4828723, “Synthesis and Biological Evaluation of Falcarinol-Type Analogues as Potential Calcium Channel Blockers” (J Nat Prod, 2021).
The source made the active and inactive calls. The rule behind the calls is not given here.

Experiments:
[1] = test system: PC-12; test: Neuroprotective activity against NaN3-induced cell injury in rat PC12 cells assessed as cell survival rate at 100 uM measured after 24 hrs by CCK-8 assay (reference value: 49.9 to 52%); format: functional; settings: read-out: Survival
[2] = test system: PC-12; test: Neuroprotective activity against NaN3-induced cell injury in rat PC12 cells assessed as cell survival rate at 80 uM measured after 24 hrs by CCK-8 assay (reference value: 49.9 to 52%); format: functional; settings: read-out: Survival
[3] = test system: PC-12; test: Neuroprotective activity against NaN3-induced cell injury in rat PC12 cells assessed as cell survival rate at 40 uM measured after 24 hrs by CCK-8 assay (reference value: 49.9 to 52%); format: functional; settings: read-out: Survival
[4] = test system: PC-12; test: Neuroprotective activity against NaN3-induced cell injury in rat PC12 cells assessed as cell survival rate at 10 uM measured after 24 hrs by CCK-8 assay (reference value: 49.9 to 52%); format: functional; settings: read-out: Survival
[5] = test system: PC-12; test: Neuroprotective activity against NaN3-induced cell injury in rat PC12 cells assessed as cell survival rate at 20 uM measured after 24 hrs by CCK-8 assay (reference value: 49.9 to 52%); format: functional; settings: read-out: Survival
[6] = test system: PC-12; test: Neuroprotective activity against NaN3-induced cell injury in rat PC12 cells assessed as cell survival rate at 5 uM measured after 24 hrs by CCK-8 assay (reference value: 49.9 to 52%); format: functional; settings: read-out: Survival
[7] = test system: PC-12; test: Neuroprotective activity in rat PC12 cells assessed as reduction in NaN3-induced MDA release at 5 uM measured (reference value: 253 nmol/mL); format: functional
[8] = target: T1, Cav1.2 (L-type calcium channel alpha1c/beta2a/alpha2delta1) (Homo sapiens, UniProt P54289+Q08289+Q13936); test: Inhibition of human alpha1c/beta2a/alpha2delta1 Cav1.2 expressed in HEK293 cells assessed as time course of inhibition of membrane potential measured after washout with external solution at 30 uM by manual patch clamp technique; format: cell-based
T1 sequence (P54289 25-956 limits assumed): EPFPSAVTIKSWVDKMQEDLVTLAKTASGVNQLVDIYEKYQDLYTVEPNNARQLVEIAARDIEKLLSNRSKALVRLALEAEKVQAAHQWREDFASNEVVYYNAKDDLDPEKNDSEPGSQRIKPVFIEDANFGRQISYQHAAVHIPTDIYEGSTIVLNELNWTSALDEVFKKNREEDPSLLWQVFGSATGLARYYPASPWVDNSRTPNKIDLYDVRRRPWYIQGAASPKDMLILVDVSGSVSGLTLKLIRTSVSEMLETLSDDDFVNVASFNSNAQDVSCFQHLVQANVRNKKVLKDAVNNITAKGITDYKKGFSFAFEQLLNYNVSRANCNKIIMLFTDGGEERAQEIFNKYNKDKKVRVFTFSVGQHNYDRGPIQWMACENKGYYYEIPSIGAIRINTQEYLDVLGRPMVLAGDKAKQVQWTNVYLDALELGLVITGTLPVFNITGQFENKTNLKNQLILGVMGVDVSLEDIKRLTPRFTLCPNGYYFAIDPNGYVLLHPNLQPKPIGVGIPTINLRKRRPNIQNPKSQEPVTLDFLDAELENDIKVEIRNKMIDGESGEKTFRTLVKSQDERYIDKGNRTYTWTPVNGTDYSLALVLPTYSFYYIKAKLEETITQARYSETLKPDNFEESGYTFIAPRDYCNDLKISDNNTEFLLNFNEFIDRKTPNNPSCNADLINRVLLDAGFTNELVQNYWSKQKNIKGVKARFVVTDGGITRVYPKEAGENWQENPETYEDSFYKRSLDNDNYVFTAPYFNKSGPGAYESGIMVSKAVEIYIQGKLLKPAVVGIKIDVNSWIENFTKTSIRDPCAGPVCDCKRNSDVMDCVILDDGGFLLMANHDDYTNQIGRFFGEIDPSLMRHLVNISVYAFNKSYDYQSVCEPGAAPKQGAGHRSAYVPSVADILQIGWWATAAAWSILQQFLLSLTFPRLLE
T1 sequence (P54289 957-1103 limits assumed): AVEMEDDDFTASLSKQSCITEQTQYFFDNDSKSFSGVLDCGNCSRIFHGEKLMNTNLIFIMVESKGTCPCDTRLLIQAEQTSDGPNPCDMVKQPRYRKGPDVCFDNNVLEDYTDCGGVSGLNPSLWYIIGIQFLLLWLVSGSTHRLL
T1 sequence (Q08289 whole entry): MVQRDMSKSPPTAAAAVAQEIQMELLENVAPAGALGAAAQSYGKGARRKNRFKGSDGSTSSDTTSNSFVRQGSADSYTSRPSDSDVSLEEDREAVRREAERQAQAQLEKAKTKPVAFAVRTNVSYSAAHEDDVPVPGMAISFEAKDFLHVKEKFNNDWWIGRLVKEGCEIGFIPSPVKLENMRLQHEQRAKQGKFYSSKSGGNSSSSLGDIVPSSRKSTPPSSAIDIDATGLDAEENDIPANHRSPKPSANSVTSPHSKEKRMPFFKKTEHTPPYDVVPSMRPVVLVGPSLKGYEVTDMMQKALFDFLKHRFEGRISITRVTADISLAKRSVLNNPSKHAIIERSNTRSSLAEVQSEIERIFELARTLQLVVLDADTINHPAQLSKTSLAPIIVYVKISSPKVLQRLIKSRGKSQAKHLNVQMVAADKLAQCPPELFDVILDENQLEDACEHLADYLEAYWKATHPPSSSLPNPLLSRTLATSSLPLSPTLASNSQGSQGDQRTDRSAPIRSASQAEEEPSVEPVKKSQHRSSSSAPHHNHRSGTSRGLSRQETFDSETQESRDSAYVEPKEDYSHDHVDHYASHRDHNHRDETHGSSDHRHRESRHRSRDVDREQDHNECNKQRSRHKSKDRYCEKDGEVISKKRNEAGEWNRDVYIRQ
T1 sequence (Q13936 whole entry): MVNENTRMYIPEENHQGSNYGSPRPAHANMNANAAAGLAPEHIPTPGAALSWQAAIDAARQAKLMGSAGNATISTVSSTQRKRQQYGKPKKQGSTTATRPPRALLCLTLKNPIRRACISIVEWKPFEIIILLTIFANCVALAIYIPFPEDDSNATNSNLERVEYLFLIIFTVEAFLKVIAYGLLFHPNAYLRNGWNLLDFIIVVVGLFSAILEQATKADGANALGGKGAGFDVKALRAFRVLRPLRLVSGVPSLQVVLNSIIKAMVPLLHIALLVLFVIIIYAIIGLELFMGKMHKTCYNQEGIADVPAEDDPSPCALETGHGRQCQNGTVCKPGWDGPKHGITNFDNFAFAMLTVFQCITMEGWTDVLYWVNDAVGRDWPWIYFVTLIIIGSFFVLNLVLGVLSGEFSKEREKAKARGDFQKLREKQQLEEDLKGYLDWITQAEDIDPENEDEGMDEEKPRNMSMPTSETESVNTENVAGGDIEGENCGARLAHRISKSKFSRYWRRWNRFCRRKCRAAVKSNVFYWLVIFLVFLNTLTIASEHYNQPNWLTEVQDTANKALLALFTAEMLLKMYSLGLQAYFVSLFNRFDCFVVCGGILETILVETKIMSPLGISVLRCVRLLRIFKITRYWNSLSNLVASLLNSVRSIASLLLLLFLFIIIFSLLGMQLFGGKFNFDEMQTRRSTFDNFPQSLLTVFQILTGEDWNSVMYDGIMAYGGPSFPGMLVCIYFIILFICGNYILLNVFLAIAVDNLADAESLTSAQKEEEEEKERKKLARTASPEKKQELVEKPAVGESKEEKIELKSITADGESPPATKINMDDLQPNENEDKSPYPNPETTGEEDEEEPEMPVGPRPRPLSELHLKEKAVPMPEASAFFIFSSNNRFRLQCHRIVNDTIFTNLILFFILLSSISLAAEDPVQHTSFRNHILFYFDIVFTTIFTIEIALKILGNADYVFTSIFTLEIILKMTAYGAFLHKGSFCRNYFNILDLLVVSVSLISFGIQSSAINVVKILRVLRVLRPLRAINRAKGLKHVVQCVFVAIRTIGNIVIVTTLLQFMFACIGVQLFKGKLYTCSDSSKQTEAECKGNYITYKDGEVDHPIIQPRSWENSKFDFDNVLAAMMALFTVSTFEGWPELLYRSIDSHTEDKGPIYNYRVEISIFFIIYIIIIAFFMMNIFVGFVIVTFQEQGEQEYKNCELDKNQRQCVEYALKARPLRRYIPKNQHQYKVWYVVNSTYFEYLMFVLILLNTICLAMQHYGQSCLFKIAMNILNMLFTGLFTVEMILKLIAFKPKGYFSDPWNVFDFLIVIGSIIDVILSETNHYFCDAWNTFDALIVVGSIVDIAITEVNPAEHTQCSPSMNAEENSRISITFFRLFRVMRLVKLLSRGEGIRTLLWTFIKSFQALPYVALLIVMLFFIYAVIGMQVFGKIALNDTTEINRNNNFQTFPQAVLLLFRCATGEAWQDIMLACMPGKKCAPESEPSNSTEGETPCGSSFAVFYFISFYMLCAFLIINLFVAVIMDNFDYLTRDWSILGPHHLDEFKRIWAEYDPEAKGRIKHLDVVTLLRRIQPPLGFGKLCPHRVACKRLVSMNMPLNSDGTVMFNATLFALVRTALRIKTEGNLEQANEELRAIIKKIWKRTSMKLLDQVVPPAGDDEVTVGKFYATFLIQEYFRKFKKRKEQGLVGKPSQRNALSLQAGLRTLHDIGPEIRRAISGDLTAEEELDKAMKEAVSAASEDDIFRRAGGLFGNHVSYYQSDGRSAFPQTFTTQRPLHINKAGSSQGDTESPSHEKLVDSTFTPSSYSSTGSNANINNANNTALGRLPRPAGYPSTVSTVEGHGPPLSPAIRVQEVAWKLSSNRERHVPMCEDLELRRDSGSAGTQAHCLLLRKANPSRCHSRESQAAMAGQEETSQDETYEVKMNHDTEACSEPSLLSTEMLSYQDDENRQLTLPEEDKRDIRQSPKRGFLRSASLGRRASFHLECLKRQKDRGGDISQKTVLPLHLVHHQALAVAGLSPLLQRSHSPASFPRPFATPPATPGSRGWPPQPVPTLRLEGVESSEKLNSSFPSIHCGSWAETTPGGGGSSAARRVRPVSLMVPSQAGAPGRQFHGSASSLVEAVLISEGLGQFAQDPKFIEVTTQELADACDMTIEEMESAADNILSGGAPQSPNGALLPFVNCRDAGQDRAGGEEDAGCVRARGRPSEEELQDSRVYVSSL
Procedure, shortened: (§1)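 HEK-293 cells stably expressing hCav1.2 (α1C/β2a/α2δ1), induced with tetracycline 1 μg/mL for 24 h. Perforated whole-cell manual patch clamp (amphotericin B 250 μg/mL in pipette; Cs-methanesulfonate internal, pH 7.2) at 24 °C. Holding potential −90 mV, 1000 ms prepulse inactivating 20% of channels, then a 50 ms step to 0 mV, repeated every 15 s. I_Ca-L followed over time, then washout with external solution. Final ethanol/DMSO ≤1.00%.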

[9] = test system: PC-12; test: Neuroprotective activity against NaN3-induced cell injury in rat PC-12 cells assessed as cell survival rate at 2 to 8 uM measured after 24 hrs by CCK-8 assay (reference value: 50%); format: functional; settings: dose 2-8 µM
[10] = target: T1, Cav1.2 (L-type calcium channel alpha1c/beta2a/alpha2delta1); test: Inhibition of human alpha1c/beta2a/alpha2delta1 Cav1.2 expressed in HEK293 cells assessed as time course of inhibition of membrane potential measured after washout with external solution at 10 uM by manual patch clamp technique; format: cell-based; procedure, shortened: as §1
[11] = test system: PC-12; test: Neuroprotective activity in rat PC12 cells assessed as reduction in NaN3-induced LDH release at 4 uM measured by LDH release assay (reference value: 411.84 to 416.67 U/L); format: functional
Procedure, shortened: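 PC12 injury model: glucose-free, serum-free RPMI 1640. Pretreatment 4 μM, 1 h before NaN3, then 24 h with NaN3. Cells disrupted by ultrasonication and centrifuged at 10 000 rpm for 10 min at 4 °C. Supernatant LDH measured with a commercial kit, in U/L. n = 3 independent experiments.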

[12] = target: L-type calcium channel alpha-1c/beta-2/alpha2delta-1 (Homo sapiens, UniProt P54289+Q13936+Q08289); test: Irreversible inhibition of human alpha1c/beta2a/alpha2delta1 Cav1.2 expressed in HEK293 cells assessed as decrease in membrane potential measured after washout with external solution at 100 uM by manual patch clamp technique; format: cell-based; settings: hek293, 100 µM; procedure, shortened: as §1
[13] = target: L-type calcium channel alpha-1c/beta-2/alpha2delta-1 (Homo sapiens, UniProt P54289+Q08289+Q13936); test: Inhibition of human alpha1c/beta2a/alpha2delta1 Cav1.2 expressed in HEK293 cells assessed as time course of inhibition of membrane potential measured after washout with external solution by manual patch clamp technique; format: cell-based; procedure, shortened: as §1
Sequence of L-type calcium channel alpha-1c/beta-2/alpha2delta-1 (Homo sapiens, UniProt P54289+Q08289+Q13936) (P54289 25-956 limits assumed): as the sequence (P54289 25-956 limits assumed) above
Sequence of L-type calcium channel alpha-1c/beta-2/alpha2delta-1 (Homo sapiens, UniProt P54289+Q08289+Q13936) (P54289 957-1103 limits assumed): as the sequence (P54289 957-1103 limits assumed) above
Sequence of L-type calcium channel alpha-1c/beta-2/alpha2delta-1 (Homo sapiens, UniProt P54289+Q08289+Q13936) (Q08289 whole entry): as the sequence (Q08289 whole entry) above
Sequence of L-type calcium channel alpha-1c/beta-2/alpha2delta-1 (Homo sapiens, UniProt P54289+Q08289+Q13936) (Q13936 whole entry): as the sequence (Q13936 whole entry) above

[14] = target: T1, Cav1.2 (L-type calcium channel alpha1c/beta2a/alpha2delta1); test: Inhibition of human alpha1c/beta2a/alpha2delta1 Cav1.2 expressed in HEK293 cells assessed as time course of inhibition of membrane potential measured after washout with external solution at 100 uM by manual patch clamp technique; format: cell-based; procedure, shortened: as §1
[15] = test system: PC-12; test: Neuroprotective activity against NaN3-induced cell injury in rat PC12 cells assessed as cell survival rate at 20 uM measured after 24 hrs by CCK-8 assay (reference value: 50%); format: functional; settings: read-out: Survival
[16] = test system: PC-12; test: Neuroprotective activity against NaN3-induced cell injury in rat PC12 cells assessed as cell survival rate at 40 uM measured after 24 hrs by CCK-8 assay (reference value: 50%); format: functional; settings: read-out: Survival
[17] = test system: PC-12; test: Neuroprotective activity in rat PC12 cells assessed as prevention of NaN3-induced apoptosis at 5 to 10 uM measured after 24 hrs by Hoechst staining based assay; format: functional, cell-based; settings: dose 5-10 µM
Procedure, shortened: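 PC12 cells plated at about 1 × 10⁵ per well and cultured overnight. Pretreated 1 h with 5, 10 or 20 μM compound, then NaN₃ for 24 h in glucose-free, serum-free RPMI 1640 after two washes in glucose-free EBSS pH 7.5. Cells fixed 30 min in methanol, stained with Hoechst 33258 for 10 min at 37 °C in the dark, and scored for nuclear morphology by fluorescence microscopy (ex 350/em 461 nm).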

[18] = test system: PC-12; test: Neuroprotective activity in rat PC12 cells assessed as prevention of NaN3-induced decrease in SOD release at 5 to 20 uM measured (reference value: 54 U/mg of protein); format: functional; settings: dose 5-20 µM
[19] = test system: PC-12; test: Neuroprotective activity in rat PC12 cells assessed as reduction in NaN3-induced LDH release at 5 to 10 uM measured by LDH release assay (reference value: 411.84 to 416.67 U/L); format: functional; settings: dose 5-10 µM
[20] = test system: PC-12; test: Neuroprotective activity against NaN3-induced cell injury in rat PC12 cells assessed as cell survival rate at 5 uM measured after 24 hrs by CCK-8 assay (reference value: 50%); format: functional; settings: read-out: Survival
[21] = test system: PC-12; test: Neuroprotective activity against NaN3-induced cell injury in rat PC12 cells assessed as cell survival rate at 10 uM measured after 24 hrs by CCK-8 assay (reference value: 50%); format: functional; settings: read-out: Survival
[22] = test system: PC-12; test: Neurotrophic activity in rat PC12 cells assessed as cell survival rate at 1 uM measured after 24 hrs by CCK-8 assay (reference value: 50%); settings: PC-12, 24 h

Compound `CCCCCCCCC[C@@H](O)C#CC#C[Si](C(C)C)(C(C)C)C(C)C` has a viability at 100 µM [1] of 37.6%, a viability at 80 µM [2] of 39.5% and a viability at 40 µM [3] of 43.5%. The viability at 10 µM [4] was 47.8%, the viability at 20 µM [5] was 46.2% and the viability at 5 µM [6] was 49.4%.
`C=C[C@@H](O)C#CC#CC/C=C\CCCCCCC` was tested, and the Activity [7] was 68 nmol/mL, the inhibition at 30 µM [8] was 28.1% and the Survival [9] was 59%. For the same compound, the inhibition at 10 µM [10] was 7.9%, the Activity [11] was 211 U/L and the Activity [12] was “Active”. The IC50 [13] was 41.3 µM and the inhibition at 100 µM [14] was 61.6%.
Work on `CCCCCCCCC[C@H](C#CC#C[Si](C(C)C)(C(C)C)C(C)C)OC(=O)c1ccccc1` yielded a viability at 100 µM [1] of 43.9%, a viability at 80 µM [2] of 46.4% and a viability at 40 µM [3] of 46.4%. For the same compound, the viability at 10 µM [4] was 47.9%, the viability at 20 µM [5] was 47.5% and the viability at 5 µM [6] was 50.4%.
In the case of `COc1cccc([C@@H](O)C#CC#C[Si](C(C)C)(C(C)C)C(C)C)c1`, the viability at 20 µM [15] is reported as 61% and the viability at 40 µM [16] is reported as 65%.
In the case of `CC(C)[Si](C#CC#C[C@H](O)c1cccc(F)c1)(C(C)C)C(C)C`, the Activity [7] is reported as 53 nmol/mL, the Activity [17] is reported as “Active” and the Activity [18] is reported as 124 U/mg. For the same compound, the Activity [19] was 132 U/L, the viability at 5 µM [20] was 83% and the viability at 10 µM [21] was 76%.
Work on `CC(C)[Si](C#CC#C[C@H](O)c1ccccc1)(C(C)C)C(C)C` yielded a viability at 100 µM [1] of 51.9%, an Activity [7] of 47 nmol/mL and an inhibition at 30 µM [8] of 38.6%. It also gave an Activity [18] of 124 U/mg, a viability at 80 µM [2] of 53% and an Activity [19] of 132 U/L. For the same compound, the inhibition at 10 µM [10] was 7.7%, the viability at 1 µM [22] was at most 96% and the viability at 5 µM [20] was 60%. It also gave a viability at 40 µM [3] of 58.2%, a viability at 10 µM [21] of 67% and a viability at 10 µM [4] of 66.6%. It also gave a viability at 20 µM [5] of 58%, an IC50 [13] of 41.3 µM and a viability at 5 µM [6] of 60.1%. It also gave an inhibition at 100 µM [14] of 79.7%.
With `C#CC#C[C@H](O)c1ccccc1` the viability at 100 µM [1] was 43.5%, the viability at 80 µM [2] was 47.5% and the viability at 40 µM [3] was 49.9%. For the same compound, the viability at 10 µM [4] was 52.4%, the viability at 20 µM [5] was 55% and the viability at 5 µM [6] was 47.8%.
`CCCCCCCCC[C@H](C#CC#C[C@H](O)c1ccccc1)OC(=O)c1ccccc1` was tested, and the viability at 100 µM [1] was 31.3%, the viability at 80 µM [2] was 36.2% and the viability at 40 µM [3] was 51.7%. It also gave a viability at 10 µM [4] of 63.7%, a viability at 20 µM [5] of 61.3% and a viability at 5 µM [6] of 65.6%.
`CC(C)[Si](C#CC#C[C@@H](O)C1CCCC1)(C(C)C)C(C)C` showed a viability at 20 µM [15] of 66% and a viability at 40 µM [16] of 65%.
